NR2E3 ag-1 = agonists of human NR2E3 nuclear receptor; Q9Y5X4; CHO-S Gal4-NCOR/VP16-NR2E3 two-hybrid, luciferase; inhibition of corepressor binding, % at 3.98 µM; hit rate 0.35% among 360,000; AID 602229;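 active = inhibition above the mean of all tested compounds plus 3 SD, cut at about 70% in these data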;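 note: 0% = DMSO with NR2E3 transfected cells and 100% = cells lacking NR2E3 construct; higher means lower luciferase signal from less NR2E3 corepressor binding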
Target sequence (Q9Y5X4 whole entry, looked up, the tested form may be a part): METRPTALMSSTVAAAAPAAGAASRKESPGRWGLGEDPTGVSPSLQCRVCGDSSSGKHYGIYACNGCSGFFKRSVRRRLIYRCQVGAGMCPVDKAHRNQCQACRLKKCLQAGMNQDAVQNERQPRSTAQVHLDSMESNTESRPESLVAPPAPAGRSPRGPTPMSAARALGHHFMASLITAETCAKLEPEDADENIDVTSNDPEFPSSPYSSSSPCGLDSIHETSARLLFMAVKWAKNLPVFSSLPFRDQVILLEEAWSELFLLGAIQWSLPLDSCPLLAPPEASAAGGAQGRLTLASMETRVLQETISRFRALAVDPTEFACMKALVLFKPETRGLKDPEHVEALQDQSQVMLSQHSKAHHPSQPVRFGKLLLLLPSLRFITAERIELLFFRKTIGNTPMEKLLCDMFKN
MC4R ag barr = activates human MC4R beta-arrestin recruitment; P32245; activation, % at 8.9 µM; hit rate 0.98% among 360,000; U2OS MC4R beta-arrestin complementation, luminescence; percent of melanotan II response, DMSO zero;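 active = activation above a per-plate cutoff, the mean activation of sample wells on that plate plus 3 SD, cut at about 8% in these data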
Target sequence (P32245 whole entry, looked up): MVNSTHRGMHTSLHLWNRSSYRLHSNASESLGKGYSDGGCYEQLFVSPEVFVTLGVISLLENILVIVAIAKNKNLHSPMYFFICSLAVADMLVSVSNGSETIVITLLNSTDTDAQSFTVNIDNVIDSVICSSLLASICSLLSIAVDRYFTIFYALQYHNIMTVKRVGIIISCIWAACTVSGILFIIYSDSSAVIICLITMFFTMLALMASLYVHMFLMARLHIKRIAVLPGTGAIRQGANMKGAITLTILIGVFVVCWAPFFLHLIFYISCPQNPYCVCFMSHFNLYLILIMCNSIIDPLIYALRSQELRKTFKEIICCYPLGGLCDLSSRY
Rev-erbA mod = modulates human Rev-erb alpha binding to DNA; Rev-erbα–FITC-DNA binding, fluorescence polarization, 90 min; activity, % at 10 µM; hit rate 0.79% among 370,000;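 active = activity above about 14%, limit read from the data; passing the limit was not always enough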;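 note: 0% = DMSO wells with 35 nM protein and 100% = DMSO wells with 750 nM protein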
MC4R antagonist = blocks human MC4R cAMP signaling. P32245. MC4R-expressing cells, MTII-stimulated cAMP, LANCE TR-FRET. inhibition, % at 6.5 µM. hit rate 0.48% among 360,000;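 active = inhibition above its plate's cutoff, the mean of tested wells on that plate plus 3 SD, cut at about 29% in these data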;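 note: 0% = Melanotan II alone and 100% = Melanotan II plus saturating MCL0020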
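System: U2OS cells stably expressing human melanocortin 4 receptor (MC4R). Reagent: Melanotan II challenge after compound preincubation. Doses: 6.5 µM. Times: 30-min compound, 1-h challenge, 1-h detection, room temperature. Measured by: TR-FRET with Eu-cAMP and labeled anti-cAMP, 671 nm. Replicates: singlicate.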
NR2E3 ag-2 = activates human photoreceptor nuclear receptor NR2E3. Q9Y5X4. GST-NR2E3/biotin-RetCOR TR-FRET, 1536-well. inhibition of corepressor binding, % at 4.78 µM. hit rate 0.12% among 320,000. AID 2300;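 active = percent inhibition above the cutoff of mean plus 3 SD of all tested compounds, set per screening campaign, cut at about 20% in these data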;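 note: 0% = DMSO wells and 100% = biotin wells as full block of FRET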
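Format: 1536-well format; test system: GST-NR2E3 and biotin-RetCOR proteins; read-out basis: percent inhibition of TR-FRET ratio; timing: 5 h incubation at 4 °C; detection: time-resolved FRET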
PG9 binder = binds the HIV-1 gp120 antibody PG9 | TR-FRET gp120-PG9 antibody binding | inhibition, % at 6.7 µM | hit rate 0.43% among 360,000; in the data active = inhibition above about 8.5%
NR2E3 ag confirm = confirmation of human NR2E3 nuclear receptor agonists | activation (reported as inhibition), % at 3.98 µM | shares compounds with NR2E3 ag-2 | cell-free NR2E3 corepressor release, TR-FRET, 5 h | hit rate 39% among 360; in the data active = activation above about 20%
PPARg-NCOR2 ctr = releases PPARgamma from NCOR2 in NR2E3 counter-screen | inhibition, % at 3.98 µM | TR-FRET PPARg-NCOR2 coregulator interaction, biochemical | hit rate 45% among 360 | shares compounds with NR2E3 ag-2; in the data active = inhibition above about 20%;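 note: 0% = DMSO vehicle and 100% = wells without protein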
U2OS cAMP counter = counter-screen for MC4R antagonists: nonselective cAMP signaling inhibitors; hit rate 26% among 1,600; inhibition, % at 6.5 µM; parental U2OS, forskolin cAMP, LANCE TR-FRET; shares compounds with MC4R antagonist;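 active = mean inhibition over triplicates above the low-control well mean plus 3 SD, set per campaign, cut at about 13% in these data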;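 note: signal is single emission at 671 nm which falls as cellular cAMP rises; 0% = forskolin-stimulated wells and 100% = buffer without forskolin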
MC4R cAMP antag = human MC4R cAMP antagonism confirmation; shares compounds with MC4R antagonist; MC4R-expressing cells, MTII-stimulated cAMP, TR-FRET; inhibition, % at 6.5 µM; hit rate 27% among 1,600; in the data active = inhibition above about 29%;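 note: 0% = agonist stimulated wells alone and 100% = agonist stimulated wells plus saturating reference antagonist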
PG9 binder conf = confirmation of small molecules binding HIV-1 gp120 antibody PG9. hit rate 90% among 1,500. TR-FRET PG9 antibody binding, biochemical. shares compounds with PG9 binder. AID 651571. inhibition, % at 6.7 µM; in the data active = inhibition above about 9%
PGV04 Ab binding = PGV04 control antibody binding, counter-screen. AID 651604. inhibition, % at 6.7 µM. hit rate 95% among 1,500. shares compounds with PG9 binder. TR-FRET PGV04 antibody-gp120 binding, biochemical; in the data active = inhibition above about 9.5%
Rev-erbA confirm = confirmation of modulators of human Rev-erb alpha DNA binding; hit rate 61% among 3,000; activation, % at 25 µM; shares compounds with Rev-erbA mod; Rev-erb alpha FITC-DNA binding, fluorescence polarization, 90 min;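 active = activation at or above a set limit, or at least 3 SD above the negative control mean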;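 note: 0% = 35 nM protein with DMSO and 100% = 750 nM protein high control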
RORg DNA counter = RORgamma DNA-binding activity, dose-response counter-screen | shares compounds with Rev-erbA mod | purified RORgamma protein-FITC-DNA binding, fluorescence polarization | hit rate 8% among 910 | IC50, µM;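 active = Compounds whose fitted half-maximal concentration for disrupting protein-DNA binding is below 10 micromolar; the record names Rev-erb in its text, so the target is in doubt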
An asterisk follows results filed as active. This is a sample that favours compounds with a hit; in the whole collection about 2.7% have one here.

Cc1[nH]c(=O)[nH]c(=O)c1S(=O)(=O)N1CCCC(C(=O)NCc2ccc3c(c2)OCO3)C1 (centres undefined) was read as NR2E3 ag-1 -15.0, MC4R ag barr -2.6, Rev-erbA mod 3.4, MC4R antagonist 0.8, NR2E3 ag-2 -0.3 and PG9 binder 1.2.
`C(=C\c1ccccc1)/C=N/N1CCN(Cc2ccccc2)CC1` gave NR2E3 ag-1 -40.5, MC4R ag barr 6.7, Rev-erbA mod 4.6, MC4R antagonist 29.9*, NR2E3 ag-2 1.2, PG9 binder -1.3, U2OS cAMP counter -2.8 and MC4R cAMP antag -3.7.
O=C(NNC(=O)c1cc(-c2ccccc2)nc2ccccc12)c1csc(N2CCOCC2)n1 was read as NR2E3 ag-1 -36.4, MC4R ag barr -0.7, Rev-erbA mod -0.5, MC4R antagonist 6.2, NR2E3 ag-2 1.5 and PG9 binder -0.1.
`O=C(Nc1ccccc1N1CCCCC1)c1ccc(Cl)c([N+](=O)[O-])c1` gave NR2E3 ag-1 8.5, MC4R ag barr 1.4, Rev-erbA mod 5.4, MC4R antagonist 41.1*, NR2E3 ag-2 0.8, PG9 binder -1.9, U2OS cAMP counter 3.4 and MC4R cAMP antag 51.3*.
For CC(C)(C)c1nc(SCC(=O)NC2CCCC2)c2ccccc2n1 the results were NR2E3 ag-1 2.0, MC4R ag barr 1.4, Rev-erbA mod 3.0, MC4R antagonist 29.3*, NR2E3 ag-2 2.5, PG9 binder 9.9*, U2OS cAMP counter 5.8, MC4R cAMP antag -0.5, PG9 binder conf 13.3* and PGV04 Ab binding 17.0*.
Screening CCOC(=O)C1(C)CCCN(C(=O)c2ccc(OC)c(OC)c2)C1 (centres undefined) returned NR2E3 ag-1 -15.2, MC4R ag barr 1.5, Rev-erbA mod 0.8, MC4R antagonist -5.9 and PG9 binder 0.7.
`Cc1nc(-c2ccc(Br)cc2)ccc1C(=O)O` gave NR2E3 ag-1 -6.5, MC4R ag barr -0.4, Rev-erbA mod 4.5, MC4R antagonist 14.2, NR2E3 ag-2 24.7*, PG9 binder 13.8*, NR2E3 ag confirm 19.4, PPARg-NCOR2 ctr 17.5, PG9 binder conf 23.5* and PGV04 Ab binding 29.8*.
`COc1ccccc1NC(=O)CSc1nnc(COc2ccccc2C)o1` gave NR2E3 ag-1 -11.6, MC4R ag barr -0.9, Rev-erbA mod 9.4, MC4R antagonist 0.9, NR2E3 ag-2 0.9 and PG9 binder -0.2.
Screening O=C(O)c1ccc(-n2ccnc2)c([N+](=O)[O-])c1 returned NR2E3 ag-1 -14.4, MC4R ag barr -0.6, Rev-erbA mod -3.2, MC4R antagonist 6.1, NR2E3 ag-2 -2.4 and PG9 binder -2.2.
Cc1ccc(O)c(C2=Nc3ccccc3N=C(c3ccco3)C2)c1 was read as NR2E3 ag-1 -49.5, MC4R ag barr 2.8, Rev-erbA mod 18.9, MC4R antagonist 0.5, NR2E3 ag-2 30.5*, PG9 binder 59.0*, NR2E3 ag confirm 3.9, PPARg-NCOR2 ctr 19.5, PG9 binder conf 55.0* and PGV04 Ab binding 69.0*.
Screening CCOC(=O)c1c(NC(=O)CSc2nc3cc(Cl)ccc3c(=O)n2Cc2ccco2)sc(C(=O)N(C)C)c1C returned NR2E3 ag-1 13.3, MC4R ag barr 0.6, Rev-erbA mod -7.4, MC4R antagonist 30.8*, NR2E3 ag-2 4.3, PG9 binder 50.9*, U2OS cAMP counter -4.0, MC4R cAMP antag 6.1, PG9 binder conf 9.5* and PGV04 Ab binding 22.8*.
COc1ccc(-c2c(C)sc(NC(=O)c3ccnn3C)c2C#N)cc1 was read as NR2E3 ag-1 -7.8, MC4R ag barr 2.2, Rev-erbA mod 47.0*, MC4R antagonist 1.3, NR2E3 ag-2 29.9*, PG9 binder 51.7*, NR2E3 ag confirm 9.4, PPARg-NCOR2 ctr 20.9*, PG9 binder conf 59.6*, PGV04 Ab binding 60.8* and Rev-erbA confirm 26.8*.
Cc1cc(C)nc(NS(=O)(=O)c2ccc(NC(=O)CSc3nc(-c4ccccc4)c(C#N)c(=O)[nH]3)cc2)n1 was read as NR2E3 ag-1 -1.6, MC4R ag barr -1.8, Rev-erbA mod 3.9, MC4R antagonist 36.4*, NR2E3 ag-2 8.2, PG9 binder 35.6*, U2OS cAMP counter 16.8*, MC4R cAMP antag 26.3, PG9 binder conf 44.0* and PGV04 Ab binding 57.9*.
`Cn1c(SCC(=O)Nc2ccc(Cl)cc2)nnc1C1CC1` gave NR2E3 ag-1 -10.8, MC4R ag barr -0.2, Rev-erbA mod 0.9, MC4R antagonist 6.8, NR2E3 ag-2 2.7 and PG9 binder 2.7.
For CCOc1cc(C2C3=C(CC(C)(C)CC3=O)N(CCCOC)C3=C2C(=O)CC(C)(C)C3)ccc1O the results were NR2E3 ag-1 -22.6, MC4R ag barr 0.8, Rev-erbA mod 6.5, MC4R antagonist -0.1 and PG9 binder -0.7.
COc1ccc(C(=O)NNC(=O)C(Cc2ccc(O)cc2)NC(=O)c2ccccc2NC(=O)c2ccc(OC)cc2)cc1 (centres undefined) was read as NR2E3 ag-1 12.6, MC4R ag barr 1.7, Rev-erbA mod 44.9*, MC4R antagonist 8.1, NR2E3 ag-2 39.9*, PG9 binder -0.6, NR2E3 ag confirm 21.9*, PPARg-NCOR2 ctr -4.8, Rev-erbA confirm 35.9* and RORg DNA counter >40.
Screening Cc1ccc(/C=C/C(=O)N2CCN(S(=O)(=O)c3ccc(C)c(C)c3)CC2)o1 returned NR2E3 ag-1 8.7, MC4R ag barr -1.2, Rev-erbA mod -1.7, MC4R antagonist 37.6*, NR2E3 ag-2 -2.5, PG9 binder -0.8, U2OS cAMP counter -2.4 and MC4R cAMP antag 6.8.
COc1ccc(S(=O)(=O)N(CC(=O)NCc2ccco2)c2ccccc2)cc1OC was read as NR2E3 ag-1 -7.9, MC4R ag barr 1.9, Rev-erbA mod -5.5, MC4R antagonist 7.7, NR2E3 ag-2 4.2 and PG9 binder 1.6.
